From ChEMBL document CHEMBL5154772, “Biological Investigation of a Water-Soluble Isoginkgetin-Phosphate Analogue, Targeting the Spliceosome with In Vivo Antitumor Activity” (J Med Chem, 2022)

Legend:
[1] = MRT(0 to t) in C57BL/6J mouse at 0.711 mg/kg, iv administered as single dose measured up to 24 hrs; assay type: ADME, organism-based; settings: in vivo
Outline: (§1)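 Single intravenous dose. Mice were male C57BL/6J, 12 per route; tail-vein blood was collected under sodium heparin, with 3 mice sampled at each pair of times (0.083/2, 0.25/4, 0.5/8, 1/24 h). Dogs were male beagles (n=3); jugular blood was collected under K2 EDTA predose and at 0.083, 0.25, 0.5, 1, 2, 4, 6, 8 and 24 h. Plasma was prepared from the samples.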

[2] = Plasma protein binding in human assessed as unbound fraction at 2 uM by rapid equilibrium dialysis based LC-MS/MS analysis; assay type: ADME, cell-free
Outline: (§2)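 Binding was measured at 2 μM in triplicate by rapid equilibrium dialysis (8K MWCO). Quantification was by UPLC-MS/MS on a phenyl column in positive ESI MRM mode (m/z 727>567), with an ammonium formate pH 5 / 1,5-DMHA mobile phase at 50 °C. Both unbound fraction (fu) and % bound are reported.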

[3] = target: Prostaglandin G/H synthase 1 (Homo sapiens) (UniProt P23219); assay: Inhibition of COX1 (unknown origin) at 10 uM
[4] = Stability in mouse plasma assessed as compound remaining incubated up to 2 hrs by HPLC-MS/MS analysis; assay type: ADME, cell-free; settings: read-out: Stability
Outline: (§3)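 Incubation in mouse or human plasma for up to 2 h, with compound remaining expressed as a percentage.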

[5] = Half life in C57BL/6J mouse at 0.711 mg/kg, iv administered as single dose measured up to 24 hrs; assay type: ADME, organism-based; settings: in vivo; outline: as §1
[6] = Toxicity in C57BL/6 mouse assessed as change in liver weight at 100 mg/kg, ip administered as single dose and measured after 15 days (reference value: 1.2 to 1.3 g); assay type: organism-based; settings: in vivo, 360 h, time 15 day
Outline: (§4)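 Female C57BL/6 mice given one IP injection of 100 µL, at 50, 100, 250 or 500 mg/kg in sterile PBS, two mice per dose; PBS-injected controls. Behaviour checked right after and at 30 min. Body weight recorded every 2–3 days for 15 days, then liver, spleen and kidneys weighed.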

[7] = Metabolic stability in human liver microsomes assessed as parent compound remaining incubated for 45 mins in absence of NADPH by HPLC-MS/MS analysis; assay type: ADME, Microsome; settings: read-out: Stability
Outline: (§5)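 Incubation with mouse or human liver microsomes for 45 min, with or without NADPH. Remaining parent compound was quantified over time by HPLC-MS/MS and expressed as % remaining; intrinsic clearance is given in μL/min/mg protein.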

[8] = Tmax in C57BL/6J mouse at 9.103 mg/kg, ip administered as single dose measured up to 24 hrs; assay type: ADME, organism-based; settings: in vivo
Outline: (§6)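 Single intraperitoneal dose in male C57BL/6J mice (12 per route). Tail-vein blood was collected under sodium heparin for plasma, with 3 mice sampled at each pair of times: 0.083/2, 0.25/4, 0.5/8 and 1/24 h. F denotes bioavailability.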

[9] = Metabolic stability in human liver microsomes assessed as parent compound remaining incubated for 45 mins in presence of NADPH by HPLC-MS/MS analysis; assay type: ADME, Microsome; settings: read-out: Stability; outline: as §5
[10] = Stability in human plasma assessed as compound remaining incubated up to 2 hrs by HPLC-MS/MS analysis; assay type: ADME, cell-free; settings: read-out: Stability; outline: as §3
[11] = Toxicity in C57BL/6 mouse assessed as change in spleen weight at 500 mg/kg, ip administered as single dose and measured after 15 days (reference value: 0.1 to 0.2 g); assay type: organism-based; settings: in vivo, 360 h, time 15 day; outline: as §4
[12] = AUCextra in C57BL/6J mouse at 9.103 mg/kg, ip administered as single dose measured up to 24 hrs; assay type: ADME, organism-based; settings: in vivo; outline: as §6
[13] = MRT(0 to t) in Beagle dog at 26.76 mg/kg, iv administered as single dose measured up to 24 hrs; assay type: ADME, organism-based, Canis lupus familiaris; settings: in vivo; outline: as §1
[14] = Antiproliferative activity against mouse MCA-205 cells assessed as decrease in cell viability at 10 uM measured after 72 hrs by MTT based colorimetric assay; assay type: functional
[15] = target: Histamine H2 receptor (Homo sapiens) (UniProt P25021); assay: Antagonist activity at HRH2 (unknown origin) at 10 uM; assay type: functional; parameters: scale not given: the % may be the effect or the level left; settings: filed as antagonist
Outline: (§7)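 Single-concentration safety screen at 10 μM across a 47-target panel. GPCRs were run in antagonist mode and enzymes in inhibitor mode.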

[16] = Toxicity in C57BL/6 mouse assessed as change in body weight at 100 mg/kg, ip administered as single dose and measured after 15 days (reference value: 23.5 to 24.2 g); assay type: organism-based; settings: in vivo, 360 h, time 15 day; outline: as §4
[17] = target: cGMP-inhibited 3',5'-cyclic phosphodiesterase 3A (Homo sapiens) (UniProt Q14432); assay: Inhibition of PDE3A (unknown origin) at 10 uM; outline: as §7
[18] = AUCextra in C57BL/6J mouse at 0.711 mg/kg, iv administered as single dose measured up to 24 hrs; assay type: ADME, organism-based; settings: in vivo; outline: as §1
[19] = AUC(0 to t) in C57BL/6J mouse at 9.103 mg/kg, ip administered as single dose measured up to 24 hrs; assay type: ADME, organism-based; parameters: time < 24 hrs, dose 9.103 mg/kg, route ip; settings: in vivo; outline: as §6
[20] = Oral bioavailability in C57BL/6J mouse at 9.103 mg/kg administered as single dose measured up to 24 hrs; assay type: ADME, organism-based; settings: in vivo
[21] = Plasma protein binding in mouse assessed as unbound fraction at 2 uM by rapid equilibrium dialysis based LC-MS/MS analysis; assay type: ADME, cell-free; outline: as §2
[22] = Toxicity in C57BL/6 mouse assessed as change in liver weight at 500 mg/kg, ip administered as single dose and measured after 15 days (reference value: 1.2 to 1.3 g); assay type: organism-based; settings: in vivo, 360 h, time 15 day; outline: as §4
[23] = Toxicity in C57BL/6 mouse assessed as change in spleen weight at 250 mg/kg, ip administered as single dose and measured after 15 days (reference value: […]); assay type: organism-based; settings: in vivo, 360 h, time 15 day; outline: as §4
[24] = MRT(0 to t) in C57BL/6J mouse at 9.103 mg/kg, ip administered as single dose measured up to 24 hrs; assay type: ADME, organism-based; settings: in vivo; outline: as §6
[25] = AUC(0 to t) in Beagle dog at 26.76 mg/kg, iv administered as single dose measured up to 24 hrs; assay type: ADME, organism-based, Canis lupus familiaris; parameters: dose 26.76 mg/kg, time < 24 hrs, route iv; settings: in vivo; outline: as §1
[26] = Toxicity in C57BL/6 mouse assessed as change in body weight at 50 mg/kg, ip administered as single dose and measured after 15 days (reference value: 23.5 to 24.2 g); assay type: organism-based; settings: in vivo, 360 h, time 15 day; outline: as §4
HUVEC = assay: Antiproliferative activity against human HUVEC cells assessed as decrease in cell viability at 10 uM measured after 72 hrs by MTT based colorimetric assay; assay type: functional
[27] = Half life in Beagle dog at 26.76 mg/kg, iv administered as single dose measured up to 24 hrs; assay type: ADME, organism-based, Canis lupus familiaris; settings: in vivo; outline: as §1
[28] = AUC(0 to t) in C57BL/6J mouse at 0.711 mg/kg, iv administered as single dose measured up to 24 hrs; assay type: ADME, organism-based; parameters: dose 0.711 mg/kg, time < 24 hrs, route iv; settings: in vivo; outline: as §1
[29] = Tmax in C57BL/6J mouse at 0.711 mg/kg, iv administered as single dose measured up to 24 hrs; assay type: ADME, organism-based; settings: in vivo; outline: as §1
[30] = Toxicity in C57BL/6 mouse assessed as change in kidney weight at 50 mg/kg, ip administered as single dose and measured after 15 days (reference value: 0.3 g); assay type: organism-based; settings: in vivo, 360 h, time 15 day; outline: as §4

Sequence of Histamine H2 receptor (Homo sapiens) (P25021 whole entry): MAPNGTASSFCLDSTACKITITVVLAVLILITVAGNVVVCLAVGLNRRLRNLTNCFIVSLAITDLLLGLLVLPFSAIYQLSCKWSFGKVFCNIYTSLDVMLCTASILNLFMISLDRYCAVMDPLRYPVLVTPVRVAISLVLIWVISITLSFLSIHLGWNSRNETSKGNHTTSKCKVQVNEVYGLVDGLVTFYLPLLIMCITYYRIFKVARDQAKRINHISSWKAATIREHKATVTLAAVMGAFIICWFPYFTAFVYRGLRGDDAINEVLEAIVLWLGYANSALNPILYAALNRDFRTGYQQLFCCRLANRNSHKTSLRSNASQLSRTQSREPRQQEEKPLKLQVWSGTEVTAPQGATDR
Sequence of cGMP-inhibited 3',5'-cyclic phosphodiesterase 3A (Homo sapiens) (Q14432 whole entry): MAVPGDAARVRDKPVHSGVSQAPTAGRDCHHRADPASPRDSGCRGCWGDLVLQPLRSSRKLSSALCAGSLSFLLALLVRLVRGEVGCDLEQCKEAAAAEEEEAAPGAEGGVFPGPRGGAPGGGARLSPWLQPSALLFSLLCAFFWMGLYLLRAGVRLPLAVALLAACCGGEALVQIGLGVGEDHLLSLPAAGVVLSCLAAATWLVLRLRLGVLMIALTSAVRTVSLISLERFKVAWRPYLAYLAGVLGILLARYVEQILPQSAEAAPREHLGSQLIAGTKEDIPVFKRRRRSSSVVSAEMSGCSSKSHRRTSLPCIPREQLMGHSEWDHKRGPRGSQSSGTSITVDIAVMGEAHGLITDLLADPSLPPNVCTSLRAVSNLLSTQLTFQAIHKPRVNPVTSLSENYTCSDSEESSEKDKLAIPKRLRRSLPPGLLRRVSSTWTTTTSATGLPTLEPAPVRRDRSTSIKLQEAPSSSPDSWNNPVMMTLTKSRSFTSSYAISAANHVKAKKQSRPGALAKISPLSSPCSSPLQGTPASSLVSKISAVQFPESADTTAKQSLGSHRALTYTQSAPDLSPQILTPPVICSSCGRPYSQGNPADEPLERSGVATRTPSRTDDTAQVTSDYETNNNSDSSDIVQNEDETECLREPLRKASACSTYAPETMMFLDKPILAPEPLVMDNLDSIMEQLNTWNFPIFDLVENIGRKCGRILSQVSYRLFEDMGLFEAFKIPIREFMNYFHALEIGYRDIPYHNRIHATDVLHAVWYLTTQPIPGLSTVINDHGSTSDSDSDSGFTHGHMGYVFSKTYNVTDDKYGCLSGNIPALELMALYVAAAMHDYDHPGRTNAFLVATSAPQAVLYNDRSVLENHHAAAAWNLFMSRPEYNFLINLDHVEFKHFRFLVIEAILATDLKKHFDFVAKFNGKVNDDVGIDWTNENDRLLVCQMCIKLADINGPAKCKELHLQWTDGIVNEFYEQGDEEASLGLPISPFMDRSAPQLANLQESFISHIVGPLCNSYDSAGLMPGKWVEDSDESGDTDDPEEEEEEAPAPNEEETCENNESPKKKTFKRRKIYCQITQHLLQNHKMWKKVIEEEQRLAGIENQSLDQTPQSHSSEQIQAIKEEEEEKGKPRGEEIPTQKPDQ

## COc1ccc(-c2cc(=O)c3c(O)cc(OP(=O)([O-])[O-])c(-c4cc(-c5cc(=O)c6c(O)cc(OP(=O)([O-])[O-])cc6o5)ccc4OC)c3o2)cc1.[Na+].[Na+].[Na+].[Na+]
[1]
  MRT last at 24 h: 54 min
[2]
  fraction unbound at 2 µM: 0.02
[3]
  inhibition: 52.8%
[4]
  remaining at 2 h: 98.1%
[5]
  half-life: 66 min
[6]
  Activity: 1 g
[7]
  remaining at 0.75 h: 64.7%
[8]
  Tmax: 5 min
[9]
  remaining at 0.75 h: 60.8%
[10]
  remaining at 2 h: 94.1%
[11]
  Activity: 0.1 g
[12]
  %AUCextra: 1.3%
[13]
  MRT last at 24 h: 228 min
[14]
  Activity: 20%
[15]
  Activity: 40%
[16]
  Activity: 19.5 g
[17]
  inhibition: 84.8%
[18]
  %AUCextra: 15.2%
[19]
  AUC(0-t) at 24 h: 982 ng·h/mL
[20]
  bioavailability: 86%
[21]
  fraction unbound at 2 µM: 0.02
[22]
  Activity: 1 g
[23]
  Activity: 0.1 g
[24]
  MRT last at 24 h: 42 min
[25]
  AUC(0-t) at 24 h: 655000 ng·h/mL
[26]
  Activity: 19.5 g
HUVEC
  Activity: 25%
[27]
  half-life: 228 min
[28]
  AUC(0-t) at 24 h: 88.8 ng·h/mL
[29]
  Tmax: 5 min
[30]
  Activity: 0.3 g
